# Laboratory results as given in ChEMBL document CHEMBL3244428, “Synthesis and antifungal properties of certain 7-alkylaminopyrazolo[1,5-a]pyrimidines” (J Med Chem, 1977).
# Calls of active or inactive are those of the source. The rule behind the calls is not given here.
# Columns and labels:
# [1] = tested on: Trichophyton mentagrophytes; test: Fungicidal activity against Trichophyton mentagrophytes clinical isolate after 48 hrs by broth dilution method; type: functional
# Outline: (§1)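 Broth dilution in chemically defined medium, with serial dilutions spanning 0.32 to 0.005 µmol/ml. Dermatophyte plates were read after 48 h at 30 °C.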
# [2] = tested on: Trichophyton mentagrophytes; test: Fungistatic activity against Trichophyton mentagrophytes clinical isolate after 48 hrs by broth dilution method; type: functional; outline: as §1
# Cavia porcellus [3] = test: Toxicity in guinea pig skin assessed as scaling administered topically bid measured on day 6; type: organism-based; conditions: in vivo, topical_or_ocular
# Outline: (§2)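 Intact or abraded skin of uninfected guinea pigs was treated topically with 1.0% w/v compound. The vehicle was either a solution of propylene glycol (20%), 70% sorbitol (3%) and ethanol (78%) or a petrolatum ointment. Skin was scored for erythema and scaling up to day 6, against vehicle-treated controls.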
# [4] = tested on: Trichophyton mentagrophytes; test: Antifungal activity against Trichophyton mentagrophytes infected in guinea pig assessed as cure rate of dermal infection at nonirritating dose administered topically bid started on day 3 post infection continued for 8 days measured every other day through day 14 relative to vehicle-treated control; type: functional, organism-based
# Outline: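 Guinea pig T. mentagrophytes skin infection model, treated topically. Compounds were given at non-irritating concentrations, either as a w/v solution in propylene glycol (20%), 70% sorbitol (3%) and ethanol (78%) or in a petrolatum ointment. Treated animals were compared with infected, vehicle-only controls.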
# Cavia porcellus [5] = test: Toxicity in guinea pig skin assessed as erythema administered topically bid measured on day 6; type: organism-based; conditions: in vivo, topical_or_ocular; outline: as §2
# Cavia porcellus [6] = test: Toxicity in guinea pig assessed as skin irritation administered topically bid measured on day 6; type: organism-based; conditions: in vivo, topical_or_ocular; outline: as §2
# [7] = Trichophyton mentagrophytes, 48 h, read-out: MIC
SMILES,MLC [1],"MIC [2, 7]",Activity (Cavia porcellus [3]),Activity [4],Activity (Cavia porcellus [5]),MIC [2],Activity (Cavia porcellus [6])
CCCCCCCCNc1c(C)c(Cl)nc2ccnn12,>320 µM,> 320 µM,,,,,
CCCNc1cc(C)nc2c(Br)cnn12,320 µM,80 µM,,,,,
CCCCCCCCNc1cc(C)nc2c(C(=O)OCC)cnn12,>320 µM,320 µM,,,,,
CCCCCCCC/C=C/CCCCCCCCNc1cc(C)nc2ccnn12,10 µM,5 µM,Toxic,inactive,Toxic,,
CCCCCCCCCCNc1cc(C)nc2ccnn12,>320 µM,40 µM,,,,,
CCCCCCCNc1cc(C)nc2ccnn12,320 µM,40 µM,,,,,
CCCCCCCCNc1cc(C)nc2ccnn12.Cl,160 µM,,Toxic,,Toxic,20 µM,
CCN(CC)c1cc(C)nc2ccnn12,>320 µM,> 320 µM,,,,,
CCCCCCCCNc1cc(C(C)C)nc2ccnn12,>320 µM,20 µM,,,,,
CCCCCCCC/C=C/CCCCCCCCNc1cc(C)nc2c(Br)cnn12,20 µM,10 µM,,Active,,,
Cc1cc(N2CCCCC2)n2nccc2n1,>320 µM,> 320 µM,,,,,
CCCCCCCCNc1ccnc2ccnn12.Cl,80 µM,10 µM,Toxic,inactive,Toxic,,
CCCCCCCCSc1cc(C)nc2ccnn12,160 µM,20 µM,,,,,Toxic
CCCCCCCCNc1cc(Cl)nc2ccnn12,320 µM,20 µM,,,,,
CCCCCCCCNc1c(C)c(C)nc2ccnn12,>320 µM,10 µM,,,,,
CCCCCCCCCCNc1cc(Cl)nc2ccnn12,>320 µM,> 320 µM,,,,,
CCCCCCNc1cc(C)nc2ccnn12,320 µM,40 µM,,,,,
Cc1cc(NCC(=O)O)n2nccc2n1,>320 µM,> 320 µM,,,,,
CCCCCCCCNc1cc(C(=O)OCC)nc2ccnn12,>320 µM,320 µM,,,,,
CCCCCCCCNc1cc(C)nc2ccnn12 [listing 1 of 2 here],160 µM,20 µM,Toxic,,Toxic,,
CCCCCCCCNc1cc(C)nc2ccnn12 [listing 2 of 2 here],,,,inactive,,,
Cc1cc(NCc2ccc(Cl)cc2Cl)n2nccc2n1,>320 µM,40 µM,,,,,
Cc1cc(NCCCN2CCOCC2)n2nccc2n1.Cl,320 µM,> 320 µM,,,,,
